Test results taken from article PMC10262665 (Science (New York, N.Y.), 2023).
Each block holds one compound with its values, some of them ahead of it.

What was measured:
FBP1 = molecular target: T1, FBP1 (Homo sapiens, UniProt P09467); assay: MIDAS protein-metabolite interaction screen; type: binding; conditions: significant PMI Q < 0.01
T1 sequence (P09467 1-338): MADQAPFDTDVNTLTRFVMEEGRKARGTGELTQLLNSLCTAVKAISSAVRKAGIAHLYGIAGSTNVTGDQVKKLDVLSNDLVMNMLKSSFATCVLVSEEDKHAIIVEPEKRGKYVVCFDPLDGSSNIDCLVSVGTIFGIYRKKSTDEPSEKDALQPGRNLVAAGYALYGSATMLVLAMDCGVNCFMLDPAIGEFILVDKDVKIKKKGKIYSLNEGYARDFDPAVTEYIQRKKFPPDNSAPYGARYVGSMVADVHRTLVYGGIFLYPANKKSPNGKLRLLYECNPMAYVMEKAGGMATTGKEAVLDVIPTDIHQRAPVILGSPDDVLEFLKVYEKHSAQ
Outline: (§1)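 Purified protein is separated from a defined metabolite library by a semipermeable dialysis membrane that passes metabolites but not protein, then incubated to relative equilibrium. Protein is denatured and removed. Metabolites in both chambers are quantified by flow injection analysis–MS, with methods optimized for each pool. The between-chamber fold change is normalized and corrected for nonspecific interactions.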

FBP2 = molecular target: T2, FBP2 (Homo sapiens, UniProt O00757); assay: MIDAS protein-metabolite interaction screen; type: binding; conditions: significant PMI Q < 0.01
T2 sequence (O00757 1-339): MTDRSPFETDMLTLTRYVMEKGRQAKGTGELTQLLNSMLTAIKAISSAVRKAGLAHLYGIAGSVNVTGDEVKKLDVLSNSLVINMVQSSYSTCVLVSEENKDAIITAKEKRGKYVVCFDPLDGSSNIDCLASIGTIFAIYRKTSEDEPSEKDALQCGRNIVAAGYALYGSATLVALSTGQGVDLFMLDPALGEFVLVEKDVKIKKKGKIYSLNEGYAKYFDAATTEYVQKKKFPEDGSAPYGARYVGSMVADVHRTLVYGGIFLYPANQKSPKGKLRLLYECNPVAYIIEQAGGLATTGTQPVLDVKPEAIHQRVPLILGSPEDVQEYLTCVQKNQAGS
Outline: as §1

ENO1 [1] = molecular target: T3, ENO1 (Homo sapiens, UniProt P06733); assay: MIDAS protein-metabolite interaction screen; type: binding; conditions: significant PMI Q < 0.01
Outline: as §1

ENO2 [2] = molecular target: T4, ENO2 (Homo sapiens, UniProt P09104); assay: MIDAS protein-metabolite interaction screen; type: binding; conditions: significant PMI Q < 0.01
Outline: as §1

ENO1 [3] = molecular target: T3, ENO1; assay: Differential scanning fluorimetry; type: binding
ENO2 [4] = molecular target: T4, ENO2; assay: Differential scanning fluorimetry; type: binding
enolase = assay: In vitro enolase activity; type: biochemical, human
LDHA [5] = molecular target: T5, LDHA (Homo sapiens, UniProt P00338); assay: Differential scanning fluorimetry; type: binding
LDHB [6] = molecular target: T6, LDHB (Homo sapiens, UniProt P07195); assay: Differential scanning fluorimetry; type: binding
LDHA [7] = molecular target: T5, LDHA; assay: LDH enzyme activity assay; type: biochemical; conditions: for mode of LDHA inhibition: with respect to NAD and lactate
Outline: (§2)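 LDH isoform activity measured in vitro with test metabolites (adenosine nucleotides, CoA and acyl-CoAs) over a concentration range. IC50 is derived from the inhibition curves. Mode of inhibition is assessed against NAD and lactate.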

LDHB [8] = molecular target: T6, LDHB; assay: LDH enzyme activity assay; type: biochemical; conditions: in vitro
Outline: as §2

LDHA [9] = molecular target: T5, LDHA; assay: Binding to palmitoyl-CoA immobilized on agarose beads
Outline: (§3)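 Pull-down of LDH protein on palmitoyl-CoA immobilized on agarose beads. Competition with free palmitoyl-CoA, with buffer alone or acetyl-CoA as comparators.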

LDHB [10] = molecular target: T6, LDHB; assay: as above
Outline: as §3

fumarase (FH) = molecular target: T7, fumarase (FH) (Homo sapiens, UniProt P07954); assay: MIDAS protein-metabolite interaction screen; type: binding; conditions: significant PMI Q < 0.01
T7 sequence (P07954 45-510): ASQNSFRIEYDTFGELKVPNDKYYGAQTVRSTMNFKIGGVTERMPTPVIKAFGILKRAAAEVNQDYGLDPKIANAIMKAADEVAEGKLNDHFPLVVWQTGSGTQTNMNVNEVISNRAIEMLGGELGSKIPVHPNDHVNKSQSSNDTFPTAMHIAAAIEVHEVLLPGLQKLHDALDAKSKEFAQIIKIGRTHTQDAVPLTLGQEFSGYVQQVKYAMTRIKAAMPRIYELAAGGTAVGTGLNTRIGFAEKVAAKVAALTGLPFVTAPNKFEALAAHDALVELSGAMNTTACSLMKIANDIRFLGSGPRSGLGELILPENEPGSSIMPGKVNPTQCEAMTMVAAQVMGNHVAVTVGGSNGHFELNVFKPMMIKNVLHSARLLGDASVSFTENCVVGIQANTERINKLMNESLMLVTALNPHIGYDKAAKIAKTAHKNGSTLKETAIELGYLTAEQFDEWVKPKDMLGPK
Outline: as §1

fumarase [11] = molecular target: T8, fumarase (Homo sapiens, UniProt P07954); assay: Differential scanning fluorimetry; type: binding
T8 sequence (P07954 45-510): T7 sequence (P07954 45-510)

fumarase [12] = molecular target: T8, fumarase; assay: Fumarase kinetic assays; type: biochemical

T6 sequence (P07195 whole entry): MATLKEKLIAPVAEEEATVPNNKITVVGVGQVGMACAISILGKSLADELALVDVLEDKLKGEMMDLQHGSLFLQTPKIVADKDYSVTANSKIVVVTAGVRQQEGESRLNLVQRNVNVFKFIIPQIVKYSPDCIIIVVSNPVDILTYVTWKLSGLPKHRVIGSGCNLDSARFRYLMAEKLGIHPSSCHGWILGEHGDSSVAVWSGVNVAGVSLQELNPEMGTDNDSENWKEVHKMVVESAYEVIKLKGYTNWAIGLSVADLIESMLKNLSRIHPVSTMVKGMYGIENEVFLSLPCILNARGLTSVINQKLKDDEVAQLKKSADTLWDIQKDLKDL
T4 sequence (P09104 whole entry): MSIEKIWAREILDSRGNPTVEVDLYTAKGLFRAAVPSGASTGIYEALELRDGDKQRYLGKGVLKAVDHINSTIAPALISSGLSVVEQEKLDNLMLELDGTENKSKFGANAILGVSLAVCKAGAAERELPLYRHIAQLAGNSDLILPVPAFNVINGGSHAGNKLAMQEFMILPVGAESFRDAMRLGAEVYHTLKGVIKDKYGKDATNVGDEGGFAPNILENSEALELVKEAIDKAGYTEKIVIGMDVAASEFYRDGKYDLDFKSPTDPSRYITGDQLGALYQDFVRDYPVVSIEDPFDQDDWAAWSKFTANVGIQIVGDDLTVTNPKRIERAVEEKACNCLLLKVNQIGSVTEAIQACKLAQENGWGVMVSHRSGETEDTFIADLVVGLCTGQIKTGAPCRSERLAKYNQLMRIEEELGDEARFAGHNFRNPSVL
T3 sequence (P06733 whole entry): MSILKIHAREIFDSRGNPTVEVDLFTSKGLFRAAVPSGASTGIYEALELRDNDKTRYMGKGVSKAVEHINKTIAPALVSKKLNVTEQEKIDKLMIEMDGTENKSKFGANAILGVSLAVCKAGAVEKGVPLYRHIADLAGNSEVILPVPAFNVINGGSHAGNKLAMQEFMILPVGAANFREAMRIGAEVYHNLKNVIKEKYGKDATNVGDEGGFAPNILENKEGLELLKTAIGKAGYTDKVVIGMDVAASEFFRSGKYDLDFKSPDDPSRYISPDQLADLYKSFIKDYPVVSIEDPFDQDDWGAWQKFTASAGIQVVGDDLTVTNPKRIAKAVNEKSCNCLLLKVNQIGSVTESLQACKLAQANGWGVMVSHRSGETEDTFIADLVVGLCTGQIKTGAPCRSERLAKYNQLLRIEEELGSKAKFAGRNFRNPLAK

- MIDAS protein-metabolite interaction (FBP1): showed an interaction
- MIDAS protein-metabolite interaction (FBP2): only FBP1 showed an interaction
SMILES: N[C@H]1C(O)O[C@H](COP(=O)(O)O)[C@@H](O)[C@@H]1O (stereo partly drawn) [glucosamine-6-phosphate]

- MIDAS protein-metabolite interaction (ENO1 [1]): most enriched metabolite
- MIDAS protein-metabolite interaction (ENO2 [2]): most enriched metabolite
- Kd (ENO1 [3]): 1.38 mM
- Kd (ENO2 [4]): 1.15 mM
- inhibition of in vitro enolase activity (enolase): only weakly inhibited
SMILES: N[C@@H](COP(=O)(O)O)C(=O)O [pSer, phosphoserine]

More lines, now with the values behind:

SMILES: Nc1ncnc2c1ncn2[C@@H]1O[C@H](COP(=O)(O)OP(=O)(O)OP(=O)(O)O)[C@@H](O)[C@H]1O [ATP, adenosine triphosphate]
- Kd (LDHA [5]): 636 µM
- Kd (LDHB [6]): 697 µM
- mode of LDHA inhibition (LDHA [7]): competitive
- inhibition of LDHB enzyme activity (LDHB [8]): inhibited only the LDHA isoform

SMILES: CCCCCCCCCCCCCCCC(=O)SCCNC(=O)CCNC(=O)[C@H](O)C(C)(C)COP(=O)(O)OP(=O)(O)OC[C@H]1O[C@@H](n2cnc3c(N)ncnc32)[C@H](O)[C@@H]1OP(=O)(O)O [C16:0-CoA, palmitoyl-CoA]
- protein species induced in DSF assay (LDHA [5]; LDHA, low-micromolar concentrations of ligand): thermolabile species
- protein species induced in DSF assay (LDHB [6]; LDHB, low-micromolar concentrations of ligand): thermostable species
- IC50 (LDHA [7]; LDHA enzyme activity, acyl-CoAs): ~1000 nM
- mode of LDHA inhibition (LDHA [7]): noncompetitive
- disruption of protein binding to immobilized palmitoyl-CoA by free competitor (LDHA [9]; agarose beads): disrupted
- affinity of direct interaction (LDHA [9]; from DSF and bead binding): low-micromolar affinity
- disruption of protein binding to immobilized palmitoyl-CoA by free competitor (LDHB [10]; agarose beads): disrupted
- affinity of direct interaction (LDHB [10]; from DSF and bead binding): low-micromolar affinity

SMILES: O=P(O)(O)OC[C@H]1O[C@H](OP(=O)(O)OP(=O)(O)O)[C@H](O)[C@@H]1O [PRPP, 5-phospho-D-ribose 1-diphosphate]
- MIDAS protein-metabolite interaction (FBP1): interacted
- MIDAS protein-metabolite interaction (FBP2): interacted

SMILES: NC(CP(=O)(O)O)C(=O)O (stereo not drawn) [AP-3, 2-amino-3-phosphonopropionic acid]
- MIDAS protein-metabolite interaction (fumarase (FH)): putative interactor
- Kd (fumarase [11]): 980 µM
- inhibition of fumarase, mode (fumarase [12]): competitively inhibited
